Assay results pooled from the literature.
Compare with care: the assays were run in different laboratories.
Target: Serine/threonine-protein kinase MRCK beta (CDC42BPB, Homo sapiens, UniProt Q9Y5S2)

Compound | observed | method | tested at | remaining binding [%]
CN(C)c1nccc(-c2cnn3ncccc23)n1 | binding |  | 1 µM | 100
O=C(c1ccc(Nc2nccc(-c3cc4ccccc4s3)n2)cc1)N1CCC(N2CCCC2)CC1 | binding | competition with immobilised ligand | 1 µM | 100
O=C(Nc1cccnn1)N1CC(C/C=C/c2cncc(Oc3ccc(C(F)(F)F)cn3)n2)C1 | cell-free assay | competition with immobilised ligand | 1 µM | 100
COc1ncc2cc3ccccc3nc2c1C#N | cell-free assay | competition with immobilised ligand | 5 µM | 100
O=C(O)[C@@H]1[C@@H](Cn2nnc3ccccc3c2=O)CC[C@H]1C(=O)c1ccc(OCCC2CCOCC2)cc1 | cell-free assay | competition with immobilised ligand | 1 µM | 96
CN(C)c1ncc(F)c(-c2cnn3ncccc23)n1 | binding |  | 1 µM | 100
C[C@@H](c1ccc(-n2cnc3c(N)ncnc32)cc1)N1CCc2nn(C)c(Cc3ccccc3)c2C1=O | binding | competition with immobilised ligand | 0.1 µM | 89
CCN1CCN(Cc2ccc(C(=O)Nc3ccc(C)c(Oc4ccc5c(c4)CC(=O)N5)c3)cc2C(F)(F)F)CC1 | binding | competition with immobilised ligand | 1 µM | 77
c1cnn2ncc(-c3ccnc(N4CCC45COC5)n3)c2c1 | binding |  | 1 µM | 94
CNC(=O)[C@@H]1CC[C@@H](n2c(-c3ccc4cnccc4c3)nc3ccc(C(=O)NCc4cccc(C(N)=O)c4)cc32)C1 | binding | competition with immobilised ligand | 1 µM | 100
Cc1cnc(Nc2ccc(C(=O)N3CCC(N4CCCC4)CC3)cc2)nc1-c1cc2ccccc2s1 | binding | competition with immobilised ligand | 1 µM | 59
N[C@H]1CCN(c2nccc(-c3cnn4ncccc34)n2)C1 | binding |  | 1 µM | 88
C[C@H](NC(=O)c1cnc2n1[C@](C)(Cc1ccc(C#N)cc1)C(=O)N2c1cc(Cl)c(F)c(Cl)c1)C(=O)NC1(c2ccccn2)CC1 | cell-free assay | competition with immobilised ligand | 1 µM | 100
C[C@H]1CCN(c2nccc(-c3cnn4ncccc34)n2)C1 | binding |  | 1 µM | 100
COc1ccc2cc(OCC3(C(=O)O)CN(C(=O)c4ccc(F)cc4)C3)ccc2c1 | cell-free assay | competition with immobilised ligand | 1 µM | 100
c1cncc(-c2cccc(Nc3nccc(NC4CCCCC4)n3)c2)c1 | binding | competition with immobilised ligand | 10 µM | 99
COc1ccnn2ncc(-c3ccnc(N(C)C)n3)c12 | binding |  | 1 µM | 100
CC(C)CC(=O)N1CCc2nc(-c3ccc(Br)cc3)nc(N(C)Cc3ccccc3)c2C1 | cell-free assay | competition with immobilised ligand | 0.1 µM | 99
O=C(NCCCN1CCOCC1)c1ccc(Nc2nccc(-c3cc4ccccc4s3)n2)cc1 | binding | competition with immobilised ligand | 1 µM | 100
Cc1nc(C2CCN(C(=O)c3ccc(OC(F)(F)F)cc3N)CC2)c2ncc(N3CCN(C)CC3)cc2n1 | cell-free assay | competition with immobilised ligand | 1 µM | 100
O=C(NCC1CCOCC1)c1n[nH]cc1NC(=O)c1c(F)cccc1F | binding | competition with immobilised ligand | 1 µM | 95
